Measured values from ChEMBL document CHEMBL4513216, “Probing the Open Global Health Chemical Diversity Library for Multistage-Active Starting Points for Next-Generation Antimalarials” (ACS Infect Dis, 2020).

assay: Toxicity liver stage against HepG2, at 10uM; type: cell-based; set-up: test concentration 10 uM, cell line HepG2-A16-CD81EGFP; conditions: human, HepG2-A16-CD81EGFP cells; read-out: INHIBITION
Procedure, shortened: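 Uninfected HepG2-A16-CD81EGFP cells, 3 × 10^3 per well, 1536-well, plated on prespotted compound at 10 μM final, parasite-free screening media added to match infected plates; puromycin 10 μM positive, DMSO 0.5% negative; run in parallel with 48 h PbLuc assay at 37 °C, 5% CO2; viability by CellTiter-Glo luminescence, normalized to controls.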

Going from `CC(C)Oc1cccc(C(=O)C2CCCN(C(=O)c3ccnn3C)C2)c1` (centres undefined) to `Cc1nnc(N2CCCC(C(=O)c3cccc(Cl)c3)C2)o1` (centres undefined), the cytotoxicity at 10 µM rises from 1.3% to 6.14%.

Compared with `O=C(NC(c1ccccc1)c1cccnc1)C1CC1` (centres undefined), `O=C(NC(c1ccc(Cl)cc1)c1cccnc1)C1CC1` (centres undefined) is lower in cytotoxicity at 10 µM: 2.99% for the first, -3.94% for the second.

Going from `Cn1nc(C(=O)N2CCC(Oc3ccc(C#N)cn3)CC2)ccc1=O` to `CCCS(=O)(=O)N1CCC(Oc2ccc(C#N)cc2)CC1`, the cytotoxicity at 10 µM rises from -3.33% to 3.82%.

Going from `COCCNC(=O)c1ccc2ccc(N(C)CC3CC3)n2c1` to `COCCOCC(=O)N(C)Cc1ccc(OCc2cccs2)cc1`, the cytotoxicity at 10 µM rises from 0.375% to 4.38%.

First: Cn1ccc2c(cnc3nc(-c4ccncc4)nn32)c1=O
Second: COCCNc1ncc(-c2cccc(F)c2)c(-c2nccn2C)n1
The cytotoxicity at 10 µM of the first is lower: -4.17% for the first, 13.4% for the second.

Going from `Cn1cc(CNS(=O)(=O)c2cc(F)ccc2F)cn1` to `COCCN(Cc1cccnc1)S(=O)(=O)c1ccc(F)cc1C`, the cytotoxicity at 10 µM falls from -0.439% to -5.06%.

Compared with `Cc1nc2[nH]cnc(Nc3ccn(C)n3)c-2n1`, `COCCOc1ccc(CNCC2CNc3cc(C)nn3C2)cn1` (centres undefined) is lower in cytotoxicity at 10 µM: 18.2% for the first, -10.7% for the second.

Going from `Cc1cn[nH]c1C1COCCN1Cc1cscn1` (centres undefined) to `O=C(c1cnccn1)N1CCN(Cc2cscn2)CC1`, the cytotoxicity at 10 µM falls from 2.67% to -8.36%.

First: O=S1(=O)NC(c2ccnc(N3CCCCC3)n2)=Nc2ccccc21
Second: Nc1ccnc(N2CCCC(CCc3ccccc3)(C(=O)O)C2)n1 (centres undefined)
The cytotoxicity at 10 µM of the first is higher: 18.3% for the first, 3.33% for the second.

Going from `COc1cccc(CN2CCC(Cc3cnc(CN(C)C)cn3)CC2)c1` to `COc1cccc(CN(C)Cn2nc(C(C)(C)C)ccc2=O)c1`, the cytotoxicity at 10 µM rises from -2.82% to 1.12%.

Going from `CC(C)CCN1CCC2(CC1)NCc1ccccc1NC2=O` to `Cc1ccc2c(n1)N(C)CCN(CCN1CCCC1)C2`, the cytotoxicity at 10 µM falls from 3.46% to -8.84%.

Going from `CN(C)S(=O)(=O)NC1CC(=O)N(c2ccccc2Cl)C1` (centres undefined) to `Cc1cnn(C2CN(Cc3nnc(-c4ccccc4Cl)o3)C2)c1`, the cytotoxicity at 10 µM falls from 3.57% to -2.76%.

Going from `CC(C)(C)CNC(=O)c1ccc(C(=O)O)cc1` to `CCC(C)(C)CC(=O)NC(C)C(=O)Nc1ccc(-n2cncn2)cc1` (centres undefined), the cytotoxicity at 10 µM rises from -8.17% to 3.47%.

Compared with `Cc1[nH]nc2ncc(C(=O)N3CCN(CC(O)C(C)(C)C)CC3)cc12` (centres undefined), `CCc1nc(C(=O)N2CCN(C(=O)CCc3ccccc3)CC2)c[nH]1` is higher in cytotoxicity at 10 µM: 4.41% for the first, 5.92% for the second.

Going from `O=C(NCCc1cc(F)ccc1F)NC(CO)c1ccccc1` (centres undefined) to `Cc1ccc(-n2cnnn2)cc1NCC(=O)Nc1cc(F)ccc1F`, the cytotoxicity at 10 µM falls from 8.78% to 6.23%.

Compared with `Cc1cc(C)c(CNC(=O)NCCNc2ncccn2)c(=O)[nH]1`, `CCCNC(=O)NCc1nc(C)c(C)o1` is higher in cytotoxicity at 10 µM: -49.4% for the first, 5.19% for the second.

First: COC(=O)c1oc(CNC(C)(C)c2ccc3c(c2)OCO3)cc1C
Second: CCC(NC(=O)NCc1cc(Cl)ccc1OC)c1noc(C)n1 (centres undefined)
The cytotoxicity at 10 µM of the first is higher: 4.47% for the first, 4.06% for the second.

Going from `CC1CN(C(=O)C2(c3ccc(F)cc3F)CCOCC2)CCO1` (centres undefined) to `O=C(N1CCC2(CC1)[C@H](O)C[C@@H]2O)C1(c2ccccc2F)CC1`, the cytotoxicity at 10 µM rises from -4.84% to 6.1%.

Going from `O=S(=O)(CCN1CCCCC1Cn1cccn1)c1ccccc1` (centres undefined) to `O=S(=O)(CC1CCCCO1)Nc1cc(F)ccc1-n1cccn1` (centres undefined), the cytotoxicity at 10 µM rises from -8.66% to 7.71%.

First: FC(F)(F)C1CCc2nnc(CNCc3cccs3)n2C1 (centres undefined)
Second: COCC(=O)NCc1cc(=O)n2c(n1)CN(Cc1cccs1)CCC2
The cytotoxicity at 10 µM of the first is higher: 2.9% for the first, -96.5% for the second.

First: NC(=O)CCCNC(=O)c1cc(Br)c2c(c1)OCCO2
Second: CCN(CC)C(=O)CCCNC(=O)Cc1nc(-c2ccco2)oc1C
The cytotoxicity at 10 µM of the first is higher: 9.31% for the first, 1.57% for the second.

First: Cc1cc(C2CN(CC(=O)NCc3ccco3)CCO2)ccc1F (centres undefined)
Second: Cc1nc(CC(=O)N(CCN2CCOCC2)Cc2ccco2)c(C)s1
The cytotoxicity at 10 µM of the first is higher: 4.29% for the first, -3.71% for the second.

Going from `Cc1cc(C)n(-c2ccc(N3CCCSCC3)nc2)n1` to `CCOc1ccc(OC2CCCN(c3cnn(C)c3)C2=O)cc1` (centres undefined), the cytotoxicity at 10 µM rises from -2.08% to 0.118%.

Compared with `COc1ccc(-c2nc(CN3CC(n4cccn4)C3)no2)cc1`, `CNCCNc1ccc(-c2nc(-c3cccc(OC)c3OC)no2)cn1` is higher in cytotoxicity at 10 µM: -3.08% for the first, -2.4% for the second.

Going from `CN1CC(NC(=O)CCCc2cc(Cl)sc2Cl)CCC1=O` (centres undefined) to `CCSCCC(=O)NC1CCN(C(C)c2ccccc2)CC1` (centres undefined), the cytotoxicity at 10 µM rises from -5.01% to -1.22%.

First: CCc1ncncc1C(=O)Nc1ccc2ccn(CCN(C)C)c2c1
Second: Cc1cccc(-c2ncc(CNC(C)Cc3ncccc3C)cn2)c1 (centres undefined)
The cytotoxicity at 10 µM of the first is higher: 6.11% for the first, -13.2% for the second.

Going from `Cc1n[nH]c(C)c1NC(=O)CN(CC(O)c1ccc(F)cc1)C1CC1` (centres undefined) to `COc1ccccc1N1CCC(CNCc2c(C)nn(C)c2OC)C1` (centres undefined), the cytotoxicity at 10 µM rises from -7.3% to 5.28%.

Compared with `CCN1CCOC(CNc2nccc(OC)n2)C1` (centres undefined), `CCN1CCOC(CNCc2ccccc2OCc2ccccn2)C1` (centres undefined) is lower in cytotoxicity at 10 µM: -0.572% for the first, -10.1% for the second.

Compared with `CCC(SC)C(=O)N1CCC(n2ccnn2)CC1` (centres undefined), `CCn1nc(CC(C)C)cc1C(=O)N1CCC(n2cnnc2)CC1` is higher in cytotoxicity at 10 µM: -41.5% for the first, -7.71% for the second.

First: c1ccc(CN2CCC(NCCc3ccc4c(c3)CCO4)CC2)nc1
Second: c1ccc2c(c1)CN(c1ncnc3c1CCNC3)CCO2
The cytotoxicity at 10 µM of the first is higher: 3.73% for the first, 3.13% for the second.

Compared with `CCOCCC(=O)N1CC(=O)Nc2cc(Br)ccc21`, `COCC(=O)NCc1cc(=O)n2c(n1)CN(Cc1ccccc1)CCC2` is lower in cytotoxicity at 10 µM: 6.87% for the first, -103% for the second.

Going from `Cn1c2c(c(=O)n1C)CN(C(=O)c1ccncc1F)CCC2` to `CCOc1ncccc1C(=O)N1CCN(C)C2(CCN(C)CC2)C1`, the cytotoxicity at 10 µM rises from -95% to -0.351%.

Compared with `Cc1cnc(N2CCOC3(COCCN(c4nccs4)C3)C2)nc1` (centres undefined), `Cc1noc(C)c1CN1CCc2ncc(Cn3cccn3)n2CC1` is higher in cytotoxicity at 10 µM: -114% for the first, 2.65% for the second.

Compared with `CN(CCO)Cc1nnc(C2CCN(C(=O)c3cccn3C)CC2)n1C`, `CN(C)C[C@@H]1C[C@@H]2CN(C(=O)c3ccoc3)CC[C@@H]2N1CC1CC1` is higher in cytotoxicity at 10 µM: -0.537% for the first, 6.71% for the second.

First: COc1ccccc1CCC(=O)N1CCCC(OCc2cccnc2)C1 (centres undefined)
Second: CCCOC1CCCN(C(=O)c2ccc(S(N)(=O)=O)cc2)C1 (centres undefined)
The cytotoxicity at 10 µM of the first is higher: 2.98% for the first, -13.6% for the second.

Compared with `Cc1cccnc1CCNCC1(O)CCCN(CC2CCCCC2)C1=O` (centres undefined), `Cc1cnccc1N1CCN(C[C@]2(O)CCCN3CCCC[C@@H]32)CC1` is higher in cytotoxicity at 10 µM: -203% for the first, 10.4% for the second.

Compared with `O=C(NCc1noc(C2CCCO2)n1)c1cn2ccsc2n1` (centres undefined), `OCC1CCCCN1CCCNCc1cc(O)c2cc(F)ccc2n1` (centres undefined) is lower in cytotoxicity at 10 µM: -3.77% for the first, -39.2% for the second.

Compared with `CC(C)(C)SCCNC(=O)[C@@]12CNC[C@@H]1CN(S(C)(=O)=O)C2`, `CC(C)(C)c1ccc(OCC(N)=O)c(CN2C[C@H]3CC(O)C[C@H]3C2)c1` (some centres undefined) is lower in cytotoxicity at 10 µM: 0.251% for the first, -5.28% for the second.

First: CC(C)(O)c1cn(C2CCN(c3ncccc3Cl)CC2)nn1
Second: COCCN1CCCC12CCN(Cc1cccnc1OC)CC2
The cytotoxicity at 10 µM of the first is lower: -46.4% for the first, 15.4% for the second.

Going from `COc1ccc(Cc2c(O)nc(SC)n(-c3ccccc3)c2=O)cc1` to `Fc1ccc(CN2CCCC3(CCN(Cc4ncc[nH]4)C3)C2)cc1F` (centres undefined), the cytotoxicity at 10 µM falls from 1.76% to -12%.

Compared with `CCN1C(=O)CCC12CCC(NC(=O)NCc1cccnc1)CC2` (centres undefined), `Cc1nnc(CN2CCC3(CCC(=O)N(C4CCC(O)CC4)C3)CC2)o1` (centres undefined) is higher in cytotoxicity at 10 µM: -104% for the first, -8.23% for the second.

First: Cc1ccc(CN2CCC3(CCCN3S(C)(=O)=O)CC2)s1
Second: COCCN1CCCn2c(nc(CNS(C)(=O)=O)cc2=O)C1
The cytotoxicity at 10 µM of the first is lower: -113% for the first, -110% for the second.
